Results of several laboratories.
Lines come from different studies, so protocols differ.

Cl.N[C@H]1CCN(c2cc(C(=O)NCC(=O)O)ccc2NC(=O)c2cc(Br)c(Br)[nH]2)C1  MIC (Acinetobacter baumannii; microbial growth; broth dilution; ATCC19606): > 32 µg/mL
COc1cc2ncnc(Nc3ccc4c(c3)/C(=C/c3ccccc3)C(=O)N4C)c2cc1OC  IC50 (B16; cell growth or viability; MTT): 1530 nM
O=C(O)c1cn(C2CC2)c2cc(N3CCNCC3)c(F)cc2c1=O  MIC (Acinetobacter baumannii; microbial growth; broth dilution; ATCC19606): 2 µM
NNC(=O)c1ccncc1  MIC (Mycobacterium kansasii; microbial growth; broth dilution; DSM44162; 7 days): 4 µg/mL
Cc1[nH]c(C(=O)Nc2ccc(C(=O)NCc3n[nH]c(=O)o3)cc2N2CCNCC2)c(Cl)c1Cl.Cl  MIC (Acinetobacter baumannii; microbial growth; broth dilution; ATCC19606): > 32 µg/mL
COc1cc2ncnc(N(C)c3ccc4c(c3)/C(=C/c3ccccc3)C(=O)N4C)c2cc1OC (mixture of isomers)  IC50 (B16; cell growth or viability; MTT): 8070 nM
O=C(O)c1cn(C2CC2)c2cc(N3CCNCC3)c(F)cc2c1=O  MIC (Acinetobacter baumannii; microbial growth; ATCC19606): 8 µM
Cc1nc(N(Cc2ccccc2)c2ccc3c(c2)/C(=C/c2ccccc2)C(=O)N3Cc2ccccc2)c2ccccc2n1 (mixture of isomers)  IC50 (B16; cell growth or viability; MTT): 200 nM
O=C(O)c1cn(C2CC2)c2cc(N3CCNCC3)c(F)cc2c1=O  MIC (Mycobacterium kansasii; microbial growth; broth dilution; DSM44162; 7 days): 1 µg/mL
C=CC(=O)NC1CCN(c2ncc3ncnc(Nc4ccc(Oc5ccc6c(c5)ncn6C)c(C)c4)c3n2)CC1  EC50 (Capan-2; cell growth or viability): 36.1 nM
